Source: PubChem
Most compounds without a hit are left out; they make up all but 2.3% or so of the library.
OXTR agonist: human OXTR agonism. P30559. CHO-OTR cells, Fluo-8 calcium fluorescence; normalized: DMSO 0%, oxytocin 100%. activation, % at 3 µM. actives 0.32% (n = 320,000). AID 2435;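 active means activation above the mean of all tested compounds plus 3 SD, cutoff set per screening run, cut at about 20% in these data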;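 further: peak over basal fluorescence ratio from a 100 s FLIPR kinetic read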
Target sequence (P30559 whole entry, looked up): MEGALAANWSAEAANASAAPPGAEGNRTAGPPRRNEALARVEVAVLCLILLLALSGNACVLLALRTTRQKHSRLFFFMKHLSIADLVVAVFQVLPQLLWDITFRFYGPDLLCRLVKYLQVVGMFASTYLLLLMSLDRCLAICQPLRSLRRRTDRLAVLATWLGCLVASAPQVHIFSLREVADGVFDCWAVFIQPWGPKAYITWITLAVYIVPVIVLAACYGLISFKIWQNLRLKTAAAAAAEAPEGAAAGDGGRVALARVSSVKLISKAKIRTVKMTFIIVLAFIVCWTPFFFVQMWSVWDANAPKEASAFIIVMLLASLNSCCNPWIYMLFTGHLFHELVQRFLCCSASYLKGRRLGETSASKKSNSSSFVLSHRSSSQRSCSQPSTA
OXTR potentiator: human OXTR potentiation; P30559; CHO-OTR cells, Fluo-8 calcium fluorescence, potentiator mode; 0% = oxytocin EC15, 100% = EC100; activation, % at 3 µM; actives 0.061% (n = 320,000); AID 2445;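 active means activation above that plate's cutoff, the mean activation of tested compounds plus 3 SD, cut at about 6.6% in these data, passing the limit was not always enough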;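 further: 100% uses oxytocin at 75 nM as the full agonist control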
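System: human OTR in CHO cells; Also added: sub-maximal oxytocin, roughly EC15; Timing: compound 6 min at room temperature before oxytocin, 100 s read; Technique: Fluo-8 intracellular calcium fluorescence, ex 470-495, em 515-575 nm; Controls: oxytocin EC15 low and EC100 high; Replication: singlicate.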
TAAR1 antagonist: antagonists of human TAAR1; Q96RJ0; CHO RD-HGA16 TAAR1, Fluo-8 calcium fluorescence, antagonist; inhibition, % at 3 µM; actives 1.5% (n = 360,000); AID 624466;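 active means inhibition above a per-plate cutoff, the mean inhibition of test compounds on that plate plus 3 SD, cut at about 49% in these data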;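 further: 0% = DMSO plus EC80 beta-PEA response and 100% = DMSO alone without agonist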
Target sequence (Q96RJ0 whole entry, looked up): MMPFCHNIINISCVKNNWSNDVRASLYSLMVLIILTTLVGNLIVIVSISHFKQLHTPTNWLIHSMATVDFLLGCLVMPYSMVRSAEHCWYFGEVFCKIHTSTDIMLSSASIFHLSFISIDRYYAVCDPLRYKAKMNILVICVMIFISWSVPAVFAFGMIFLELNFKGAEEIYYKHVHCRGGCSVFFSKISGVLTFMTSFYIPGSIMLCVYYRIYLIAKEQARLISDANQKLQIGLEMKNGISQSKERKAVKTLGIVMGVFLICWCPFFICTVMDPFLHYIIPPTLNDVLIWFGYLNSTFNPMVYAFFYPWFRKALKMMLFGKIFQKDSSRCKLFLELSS
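Test system – hTAAR1-expressing CHO RD-HGA16 cells, Gα16-coupled · Reagent – β-PEA at EC80 concentration, post-compound challenge · Compound dosing – 3 µM, single point · Timing – 140 s kinetic read after compound, 140 s after agonist · Detection – Fluo-8 intracellular calcium dye fluorescence, real-time kinetic reads · Control set – DMSO and EC80 PEA controls · Repeats – n of 1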
TAAR1 agonist: agonists of human TAAR1; CHO RD-HGA16 TAAR1, Fluo-8 calcium fluorescence; vehicle wells 0%, saturating PEA agonist 100%; actives 0.99% (n = 360,000); activation, % at 3 µM; Q96RJ0;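 active means activation above the mean activation of all test compounds in the run plus 3 SD, cut at about 38% in these data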
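Test system: RD-HGA16 (CHO) cells co-expressing Gα16 and hTAAR1 / Benchmarks: DMSO vehicle as 0%, PEA at EC100 as 100% / Repeats: no replicates (n 1) / Measure: % activation from peak over basal fluorescence ratio, DMSO-to-PEA scaled / Timing: 17-24 h plating, Fluo-8 75 min 37 °C, 30 min RT / Technique: kinetic Fluo-8 calcium fluorescence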
V1aR counter: V1a receptor agonism, counter-screen for OXTR agonists | AID 2797 | actives 0.25% (n = 320,000) | activation, % at 3 µM | P37288 | CHO-V1R cells, Fluo-8 calcium fluorescence, agonist mode; 0% DMSO, 100% 3 nM vasopressin;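 active means activation above the mean activation of all tested compounds plus 3 SD, per screening run, cut at about 20% in these data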;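 further: signal is peak over basal fluorescence ratio across a 100 second FLIPR read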
TAAR1 nonsel count: nonselective antagonist in TAAR1 antagonist counter-screen. shares compounds with TAAR1 antagonist. counterscreen cell line, calcium fluorescence, antagonist mode. inhibition, % at 3 µM. actives 77% (n = 2,400). AID 651780; in the data active means inhibition above about 22%;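 further: CHO-Ga16 host cells stimulated with ATP at an EC80 level; 0% = agonist EC80 plus vehicle and 100% = vehicle without agonist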
TAAR1 antag conf: confirmation of human TAAR1 antagonists; TAAR1-expressing cells, fluorescence antagonist read-out; actives 40% (n = 2,400); shares compounds with TAAR1 antagonist; inhibition, % at 3 µM; in the data active means inhibition above about 49%;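 further: CHO-Ga16 host cells challenged with agonist PEA near its EC80; 0% = agonist at EC80 plus vehicle and 100% = vehicle with no agonist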
Ga16 nonsel ag: counter-screen for TAAR1 antagonists: nonselective Ga16 agonists | shares compounds with TAAR1 antagonist | Ga16-expressing cells, calcium fluorescence, agonist counterscreen | activation, % at 3 µM | actives 18% (n = 2,400) | AID 651953; in the data active means activation above about 12%;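 further: 0% = vehicle wells and 100% = saturating stimulus response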
TAAR1 ag count: counter-screen for human TAAR1 antagonists: TAAR1 agonists | shares compounds with TAAR1 antagonist | hTAAR1 cell line, fluorescence activation, agonist mode | activation, % at 3 µM | actives 2% (n = 2,400); in the data active means activation above about 37%;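 further: CHO cells stably expressing TAAR1 with calcium dye readout; 0% = DMSO vehicle and 100% = full agonist response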
* = called active by the depositor.

Results for Cc1ccc2nc(-c3ccccc3)c(Cc3cccc(Cl)c3)n2c1 ?
TAAR1 antagonist: 3; TAAR1 agonist: 1

How did O=C(CSCC(=O)N1CCCc2ccccc21)Nc1nc(-c2ccccc2)cs1 do in these assays?
OXTR agonist: 0; OXTR potentiator: -8; TAAR1 antagonist: 51*; TAAR1 agonist: 0; V1aR counter: 3; TAAR1 nonsel count: 29*; TAAR1 antag conf: 34; Ga16 nonsel ag: 3; TAAR1 ag count: 3

How did COc1ccc(-c2csc(NC(=O)CN3C(=O)C4CCCCC4C3=O)n2)cc1OC (stereo not given) do in these assays?
OXTR agonist: 3; OXTR potentiator: -13; TAAR1 antagonist: 52*; TAAR1 agonist: 17; V1aR counter: 5; TAAR1 nonsel count: 24*; TAAR1 antag conf: 36; Ga16 nonsel ag: 13*; TAAR1 ag count: 16

Results for NC(=O)c1nsc(C(=O)N(c2ccccc2)C(C(=O)NC2CCCCC2)c2ccc(O)cc2)c1N (stereo not given) ?
OXTR agonist: -1; OXTR potentiator: -28; TAAR1 antagonist: 64*; TAAR1 agonist: 6; V1aR counter: 1; TAAR1 nonsel count: 25*; TAAR1 antag conf: 40; Ga16 nonsel ag: 6; TAAR1 ag count: 8

Results for CCc1noc(C)c1C(=O)Nc1nc(-c2ccc(NC(C)=O)cc2)cs1 ?
OXTR agonist: 1; OXTR potentiator: -6; TAAR1 antagonist: 70*; TAAR1 agonist: 18; V1aR counter: 5; TAAR1 nonsel count: 29*; TAAR1 antag conf: 48; Ga16 nonsel ag: 22*; TAAR1 ag count: 31

Results for Cc1ccc(C)c(OCC(=O)Nc2ccc(S(=O)(=O)Nc3ccccn3)cc2)c1C ?
OXTR agonist: -1; OXTR potentiator: -11; TAAR1 antagonist: -3; TAAR1 agonist: 1; V1aR counter: 0

Results for COc1ccc(Nc2nc(-c3ccccc3)nc3ccccc23)cc1S(=O)(=O)N1CCOCC1 ?
OXTR agonist: 1; OXTR potentiator: -10; TAAR1 antagonist: 72*; TAAR1 agonist: 22; V1aR counter: 1; TAAR1 nonsel count: 35*; TAAR1 antag conf: 57*; Ga16 nonsel ag: 13*; TAAR1 ag count: 11

What do the screens show for `Cn1nc(C(=O)Nc2ccc(S(=O)(=O)N3CCCCC3)cc2)c2ccccc2c1=O`?
OXTR agonist: -1; OXTR potentiator: -25; TAAR1 antagonist: 96*; TAAR1 agonist: -2; V1aR counter: 0; TAAR1 nonsel count: 11; TAAR1 antag conf: 12; Ga16 nonsel ag: 2; TAAR1 ag count: -1

What do the screens show for `C[Si](C)(C)n1ccnc1`?
OXTR agonist: 0; OXTR potentiator: 1; TAAR1 antagonist: -13; TAAR1 agonist: 1; V1aR counter: 0

What do the screens show for `C#CCOc1ccccc1/C=N/NC(=O)c1ccccc1OCc1ccccc1`?
OXTR agonist: 1; OXTR potentiator: -12; TAAR1 antagonist: 56*; TAAR1 agonist: 0; V1aR counter: 2; TAAR1 nonsel count: 16; TAAR1 antag conf: 36; Ga16 nonsel ag: 3; TAAR1 ag count: 4

How did Cc1nc2c(c(=O)c3ccccc3n2C)c(=O)n1C1CCCC1 do in these assays?
TAAR1 antagonist: 11; TAAR1 agonist: 11

Results for Cn1nc(C(C)(C)C)c([N+](=O)[O-])c1C(=O)Nc1cccc2ccccc12 ?
OXTR agonist: -3; OXTR potentiator: -14; TAAR1 antagonist: 56*; TAAR1 agonist: 5; V1aR counter: -1; TAAR1 nonsel count: 22*; TAAR1 antag conf: 34; Ga16 nonsel ag: 5; TAAR1 ag count: 4

How did Cc1c(C(=O)NCc2ccccc2)oc2ccc(S(=O)(=O)N3CCC4(CC3)OCCO4)cc12 do in these assays?
OXTR agonist: 1; OXTR potentiator: -7; TAAR1 antagonist: 23; TAAR1 agonist: 18; V1aR counter: 4

Results for C=CC[C@H](CC(=O)N(CCO)Cc1ccccc1)C(=O)N[C@H](COC(=O)[C@H](CC=C)CC(=O)OC(C)(C)C)Cc1ccccc1 ?
OXTR agonist: 0; OXTR potentiator: -6; TAAR1 antagonist: 58*; TAAR1 agonist: 11; V1aR counter: 1; TAAR1 nonsel count: 24*; TAAR1 antag conf: 43; Ga16 nonsel ag: 5; TAAR1 ag count: 3

How did O=C(Nc1ccc2c(c1)OCCO2)C1CCN(c2nnnn2-c2ccccc2)CC1 do in these assays?
OXTR agonist: 0; OXTR potentiator: 3; TAAR1 antagonist: 15; TAAR1 agonist: 5; V1aR counter: 0

How did c1ccc(-c2c(-c3ccccc3)n(Cc3ccco3)c3ncnc(NCCCn4ccnc4)c23)cc1 do in these assays?
OXTR agonist: -1; OXTR potentiator: -13; TAAR1 antagonist: 61*; TAAR1 agonist: 27; V1aR counter: 1; TAAR1 nonsel count: 25*; TAAR1 antag conf: 34; Ga16 nonsel ag: 22*; TAAR1 ag count: 40*

How did CCC(OC(=O)C(CC(C)C)NC(=O)c1ccccc1)C(=O)Nc1nnc(C)s1 (stereo not given) do in these assays?
OXTR agonist: -2; OXTR potentiator: -8; TAAR1 antagonist: 40; TAAR1 agonist: 3; V1aR counter: -1

Results for Cc1ccc(C)c(S(=O)(=O)N2CCN(c3nc(-c4cccnc4)nc4ccccc34)CC2)c1 ?
OXTR agonist: -1; OXTR potentiator: -4; TAAR1 antagonist: 61*; TAAR1 agonist: 5; V1aR counter: 0; TAAR1 nonsel count: 13; TAAR1 antag conf: 38; Ga16 nonsel ag: 6; TAAR1 ag count: 8

Results for COCCN(C(=O)CC1C(=O)NCCN1CC(c1ccccc1)c1ccccc1)C(C)C (stereo not given) ?
OXTR agonist: -1; OXTR potentiator: -1; TAAR1 antagonist: -25; TAAR1 agonist: 12; V1aR counter: 0

What do the screens show for `CCOc1cc(CN2CCC(N3CCC(C(=O)NC4CC4)CC3)CC2)ccc1O`?
TAAR1 antagonist: 5; TAAR1 agonist: 0

How did Cc1cccc(NC(=O)c2cc(-c3ccco3)nc3ccccc23)n1 do in these assays?
OXTR agonist: -2; OXTR potentiator: -8; TAAR1 antagonist: 55*; TAAR1 agonist: 18; V1aR counter: -1; TAAR1 nonsel count: 27*; TAAR1 antag conf: 50*; Ga16 nonsel ag: 7; TAAR1 ag count: 5

How did CCOC(=O)c1sc2nc(CSc3ccccc3)nc(N3CCC(C(N)=O)CC3)c2c1C do in these assays?
OXTR agonist: 0; OXTR potentiator: -8; TAAR1 antagonist: 39; TAAR1 agonist: 22; V1aR counter: 1

Results for NC(=O)c1nsc(C(=O)N(Cc2cccnc2)C(C(=O)NCc2ccccc2)c2ccc(O)cc2)c1N (stereo not given) ?
OXTR agonist: -1; OXTR potentiator: -6; TAAR1 antagonist: -11; TAAR1 agonist: 2; V1aR counter: 0
